Measurements: ChEMBL document CHEMBL4311975, “Exploration of the antibiotic potentiating activity of indolglyoxylpolyamines” (Eur J Med Chem, 2019)
Converted amounts (≈) assume the structure as drawn.

How the values were obtained:
Candida albicans = assay: Antifungal activity against Candida albicans ATCC 90028 assessed as growth inhibition incubated for 36 hrs by resazurin dye based assay; assay type: functional; details: ATCC 90028, 36 h
Method in brief: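 Yeast was grown 3 days on YPD agar at 30 °C. Colonies were suspended and diluted in YNB broth to 2.5×10^3 CFU/mL, then added to two-fold compound dilutions (0.008–32 μg/mL final), in duplicate. Plates stood 36 h at 35 °C without shaking. Means, n = 2.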

Cryptococcus neoformans = assay: Antifungal activity against Cryptococcus neoformans ATCC 208821 assessed as growth inhibition incubated for 36 hrs by resazurin dye based assay; assay type: functional; details: ATCC 208821, 36 h
Method in brief: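 Cryptococcus was grown 3 days on YPD agar at 30 °C, suspended, and diluted in YNB broth to 2.5×10^3 CFU/mL. Cells were exposed to 0.008–32 μg/mL compound (final), in duplicate, for 36 h at 35 °C without shaking. Resazurin (0.006% final) was added for a further 3 h. MIC was read from absorbance at OD570–600. Means, n = 2.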

Staphylococcus aureus = assay: Antibacterial activity against Staphylococcus aureus ATCC 25923 assessed as growth inhibition incubated for 18 hrs by broth dilution method; assay type: functional; details: ATCC 25923, 18 h
Method in brief: (§1)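 Broth microdilution following CA-SFM recommendations. Inoculum was 10^5 CFU in Mueller-Hinton broth with two-fold serial drug dilutions. Plates were incubated 18 h at 37 °C. MIC was the lowest concentration giving complete inhibition of visible growth. Values are means, n = 3.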

[1] = tested on: Staphylococcus intermedius; assay: Antibacterial activity against Staphylococcus intermedius 1051997 assessed as growth inhibition incubated for 18 hrs by broth dilution method; assay type: functional; details: Staphylococcus intermedius, 1051997, 18 h; method in brief: as §1
Pseudomonas aeruginosa [2] = assay: Antibacterial activity against Pseudomonas aeruginosa ATCC 27853 assessed as growth inhibition incubated for 18 hrs by broth dilution method; assay type: functional; method in brief: as §1
Escherichia coli = assay: Antibacterial activity against Escherichia coli ATCC 25922 assessed as growth inhibition incubated for 18 hrs by broth dilution method; assay type: functional; method in brief: as §1
Klebsiella pneumoniae = assay: Antibacterial activity against Klebsiella pneumoniae ATCC 700603 assessed as growth inhibition incubated for 18 hrs by resazurin dye based assay; assay type: functional
Method in brief: (§2)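 Overnight cultures were diluted 40-fold in MHB and grown 1.5–2 h at 37 °C to mid-log phase. Cells were added at 5×10^5 CFU/mL final to two-fold compound dilutions (0.008–32 μg/mL final), in duplicate, for 18 h at 37 °C. Resazurin (0.001% final) was added for 2 h and MIC read by eye. Means, n = 2.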

Acinetobacter baumannii = assay: Antibacterial activity against Acinetobacter baumannii ATCC 19606 assessed as growth inhibition incubated for 18 hrs by resazurin dye based assay; assay type: functional; details: ATCC 19606 = CIP 70.34 = JCM 6841, 18 h; method in brief: as §2
Pseudomonas aeruginosa [3] = assay: Potentiation of doxycycline-induced antibacterial activity against Pseudomonas aeruginosa ATCC 27853 assessed as concentration required to restore 2 ug/ml doxycycline activity measured after 18 hrs; assay type: functional
Method in brief: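 Inoculum was 5×10^5 CFU in MHB with two-fold serial dilutions of adjuvant plus fixed doxycycline at 2 μg/mL. […] Repeated independently in triplicate.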

L6 = assay: Cytotoxicity against rat L6 cells measured after 72 hrs by alamar blue assay; assay type: cell-based; details: L6, 72 h
Method in brief: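 Rat L6 myoblasts, 4×10^4/well in RPMI 1640 with L-glutamine and 10% FBS, received seven 3-fold dilutions (90 to 0.123 μg/mL) for 72 h. Alamar Blue was added for 2 h and fluorescence read at ex 536/em 588 nm. Podophyllotoxin served as reference. Means, n = 2.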

[4] = Cytotoxicity against human HEK293 cells measured after 20 hrs by resazurin dye based fluorescence assay; assay type: cell-based
Method in brief: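 HEK293 cells, 5,000/well in DMEM with 10% FBS, were exposed to compound for 20 h at 37 °C, 5% CO2. Resazurin (100 μM final) was added for 3 h, then fluorescence read at ex 560/em 590. Signal was normalised to tamoxifen (74 μg/mL, 0%) and untreated growth (100%), and CC50 came from dose-response fitting. Top dose 32 μg/mL. Means, n = 2.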

[5] = Hemolytic activity against Sprague-Dawley rat RBC assessed as release of hemoglobin at 50 uM incubated for 1 hr relative to control; assay type: ADME, cell-based, Erythrocyte; details: red blood cells (erythrocytes), read-out: Activity
Method in brief: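 Fresh Sprague-Dawley rat erythrocytes were washed in saline and resuspended at 2% v/v. Cells were incubated with compound in DMSO/PBS for 1 h at 37 °C, then centrifuged at 200 g, and supernatant absorbance read at 540 nm. Results were normalised to DMSO/PBS (0%) and 0.1% Triton X-100 (100%). Single-point testing used 50 μM; HC50 came from 10-point curves. Means of three experiments.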

[6] = Klebsiella pneumoniae, 700603, 18 h

Molecule | MIC (Candida albicans) | MIC (Cryptococcus neoformans) | MIC (Staphylococcus aureus) | MIC [1] | MIC (Pseudomonas aeruginosa [2]; ATCC 27853, 18 h) | MIC (Escherichia coli; ATCC 25922, 18 h) | MIC (Klebsiella pneumoniae; [6]) | MIC (Acinetobacter baumannii) | Activity (Pseudomonas aeruginosa [3]) | IC50 (L6) | CC50 at 20 h [4] | hemolysis at 1 h, 50 µM [5] | MIC (Pseudomonas aeruginosa [2]) | MIC (Escherichia coli) | MIC (Klebsiella pneumoniae)
OC(Cn1cncn1)(Cn1cncn1)c1ccc(F)cc1F [FLUCONAZOLE] | 0.125 µg/mL | 8 µg/mL |  |  |  |  |  |  |  |  |  |  |  |  | 
COC(=O)c1cccc2c(C(=O)C(=O)NCCCNCCCCNCCCNC(=O)C(=O)c3c[nH]c4c(C(=O)OC)cccc34)c[nH]c12.O=C(O)C(F)(F)F.O=C(O)C(F)(F)F | > 36 µM | 9 µM | 25 µM | > 200 µM | 200 µM | 200 µM | > 36 µM | > 36 µM | 6.25 µM | 34.4 µM | 3.78 µM | 15% |  |  | 
CN[C@@H]1[C@H](O[C@H]2[C@H](O[C@H]3[C@H](O)[C@@H](O)[C@H](N=C(N)N)[C@@H](O)[C@@H]3N=C(N)N)O[C@@H](C)[C@]2(O)C=O)O[C@@H](CO)[C@H](O)[C@H]1O [STREPTOMYCIN] |  |  | 21.5 µM (≈ 12.5 µg/mL) | 10.7 µM (≈ 6.22 µg/mL) | 21.5 µM (≈ 12.5 µg/mL) | 21.5 µM (≈ 12.5 µg/mL) |  |  |  |  |  |  |  |  | 
N#Cc1ccc2[nH]cc(C(=O)C(=O)NCCCNCCCCNCCCNC(=O)C(=O)c3c[nH]c4ccc(C#N)cc34)c2c1.O=C(O)C(F)(F)F.O=C(O)C(F)(F)F | > 38.9 µM | 38.9 µM | 100 µM | > 200 µM | > 200 µM | > 200 µM | > 38.9 µM | > 38.9 µM | 50 µM | 37.1 µM | > 38.9 µM | 0% |  |  | 
O=C(NCCCNCCCCNCCCNC(=O)C(=O)c1c[nH]c2c(Cl)cccc12)C(=O)c1c[nH]c2c(Cl)cccc12.O=C(O)C(F)(F)F.O=C(O)C(F)(F)F | > 38.1 µM | 19.1 µM | 50 µM |  | 200 µM | 200 µM | > 38.1 µM | > 38.1 µM | 25 µM | 7.47 µM | 31.6 µM | 1.1% |  |  | 
COLISTIN |  |  |  |  |  |  |  |  |  |  |  |  | 1 µM | 2 µM | 0.25 µg/mL
Cc1cccc2c(C(=O)C(=O)NCCCNCCCCNCCCNC(=O)C(=O)c3c[nH]c4c(C)cccc34)c[nH]c12.O=C(O)C(F)(F)F.O=C(O)C(F)(F)F | > 40 µM | 10 µM | 25 µM | 12.5 µM | > 200 µM | > 200 µM | > 40 µM | > 40 µM | 6.25 µM | 59.6 µM | > 40 µM | 0.1% |  |  | 
O=C(NCCCNCCCCNCCCNC(=O)C(=O)c1c[nH]c2ccc(F)cc12)C(=O)c1c[nH]c2ccc(F)cc12.O=C(O)C(F)(F)F.O=C(O)C(F)(F)F | > 39.6 µM | 9.9 µM | 25 µM | 50 µM | 200 µM | 200 µM | > 39.6 µM | > 39.6 µM | 12.5 µM | 71.1 µM | > 39.6 µM | 0% |  |  | 
N#Cc1ccc2c(C(=O)C(=O)NCCCNCCCCNCCCNC(=O)C(=O)c3c[nH]c4cc(C#N)ccc34)c[nH]c2c1.O=C(O)C(F)(F)F.O=C(O)C(F)(F)F | > 38.9 µM | 38.9 µM | 100 µM | 25 µM | > 200 µM | 200 µM | > 38.9 µM | > 38.9 µM | 50 µM | 46.9 µM | > 38.9 µM | 0% |  |  | 
